Results published in PubChem BioAssay AID1765 (Sanford-Burnham Center for Chemical Genomics, 2009).
Activity calls are given as the source filed them.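 How the source made its calls: active means maximal cell kill higher at a 0.156 ng/ml dose of TRAIL, the death-signal protein, than with no TRAIL; inactive means the rest.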

What was measured:
[1] = tested on: PPC-1 cytotoxicity with TRAIL, ATPLite luminescence, 24 h; experiment: TRAIL dependence of compound-driven PPC-1 killing – cell-based, ATPlite luminescence, 24 h, mechanism study for TRAIL sensitizer project, dose response (AID 1765)
How it was run: (§1)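 test system = PPC-1 cells | probe or stimulus = TRAIL 0.156 or 0 ng/mL | doses = 2-fold series from 10 µM, 0.5% DMSO | times = compound pre-incubation 4 h before TRAIL, then 24 h TRAIL exposure | measured by = ATPlite luminescence | controls = 10 µM doxorubicin with TRAIL as full-kill reference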

[2] = as above; conditions: PPC-1 cytotoxicity with TRAIL, ATPLite luminescence, 24 h
How it was run: as §1

[3] = measured here: cytotoxicity without TRAIL
[4] = measured here: max cytotoxicity with TRAIL
[5] = measured here: max cytotoxicity without TRAIL

Row | Structure (SMILES) | EC50 [1] | EC50 [1, 3] | maximal effect [2, 4] | maximal effect [2, 5]
1 | CSc1nc(-c2ccccc2)nc(C(Cl)Cl)n1 | > 10 µM (inactive) | > 10 µM |  | 
2 | CSc1nc(-c2ccc(C)cc2)nc(C(Cl)Cl)n1 | 1 µM | 0.81 µM | 94.5% | 50.4%
3 | CCSc1nc(-c2ccccc2)nc(C(Cl)Cl)n1 | 2.58 µM | 2.5 µM | 46.7% | 34.2%
